Test: Toxicity liver stage against HepG2, at 10uM
Assay type: cell-based
Set-up: test concentration 10 uM, cell line HepG2-A16-CD81EGFP
Details: human, HepG2-A16-CD81EGFP cells; read-out: INHIBITION
Summary of the method: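 Uninfected HepG2-A16-CD81EGFP cells, 3 × 10^3 per well, 1536-well, plated on prespotted compound at 10 μM final, parasite-free screening media added to match infected plates; puromycin 10 μM positive, DMSO 0.5% negative; run in parallel with 48 h PbLuc assay at 37 °C, 5% CO2; viability by CellTiter-Glo luminescence, normalized to controls.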

SMILES | cytotoxicity at 10 µM [%]
CCN(C(=O)CCc1ccc2c(c1)OCO2)C1CC(=O)NC1=O (stereo not drawn) | -3.88
O=C1COC2(CCN(C(=O)c3ccco3)CC2)CN1Cc1cccnc1 | 7.2
CCS(=O)(=O)N1CCN(c2cc(-n3cnc(C)c3C)nc(C)n2)CC1 | 0.599
CCOC(=O)[C@]12CCCN(Cc3cccs3)C[C@H]1CN(CC(C)C)C2 | 10.8
Cc1noc(C)c1NS(=O)(=O)c1cc(Cl)c(Cl)c(C(=O)O)c1 | 4.86
Cc1cnn(CCC(=O)N2CCN(c3nc(C)cs3)CC2)c1 | -11.9
CCC(=O)NC(CC(C)C)c1cccs1 (stereo not drawn) | 6.18
O=C(N1CCOCC1)N1CCc2ncnc(Oc3cccnc3)c2CC1 | -0.82
Cc1nc(CCC(=O)NC2CCC2)cc(C2CCNCC2)n1 | -5.15
CCc1nc(CN2CCCN(Cc3nnc(C4CC4)o3)CC2)no1 | -9.26
O=C(CCn1nc(C(F)(F)F)c(Cl)c1C1CC1)NN1CCOCC1 | 7.69
COc1ccccc1C1(CNc2snc(Cl)c2C#N)CCCC1 | 31.6
CCN(C(=O)CN1CCn2c(nnc2C2CC2)C1)C1=CCCCC1 | 10
COc1c(C)cnc(CSc2nnc(NC3CC3)s2)c1C | 10.9
C[C@@H]1CN(C(=O)CCCN2CCOCC2)CC[C@@]1(O)C1CCC1 | -2.95
CCC(=O)c1ccc(OCC(=O)NC(C)Cc2cc(C)n[nH]2)cc1 (stereo not drawn) | -39.7
Cc1nn2c(NC(=O)CSc3nccn3C)csc2nc1=O | 9.71
CCc1ncc2c(n1)CN(Cc1cnc(C)cn1)CC2 | -7.51
COc1cccc(CN2CCC3(CCN(c4ncc(C)cn4)CC3)C2)c1 | -6.5
CCN1C(=O)CCCC12CCCN(C(=O)c1ccoc1)C2 (stereo not drawn) | -5.83
CN(CC1CN(Cc2cn3ccsc3n2)CCO1)c1cccnn1 (stereo not drawn) | 4.55

SMILES | cytotoxicity at 10 µM [%]
Cc1ncsc1C(=O)N[C@@H](Cc1ccccc1)C(N)=O | -44.9
CSc1ccccc1NC(=O)C1CSc2ncc(C)c(=O)n2C1 (stereo not drawn) | -1.31
Cc1nc(C(C)C)sc1C(=O)NCCNc1ncccn1 | -2.02
CCOc1ccccc1NC(=O)NCc1ccoc1 | -0.335
O=C(CCc1nc2cccnc2[nH]1)NCc1ccncc1 | 3.72
CS(=O)(=O)Nc1ccn(Cc2ccc(F)cc2Cl)n1 | 6.64
COC1CCN(C(=O)NCC(N)=O)CC(=O)N(C)c2ccccc21 (stereo not drawn) | 4.79
OC1(CNCCN2CCc3ccccc32)CNCCOC1 (stereo not drawn) | 10.7
O=C(Nc1ccc(-n2cncn2)nc1)N(CC1CCOC1)C1CC1 (stereo not drawn) | -9.2
NS(=O)(=O)CCCNC(=O)C1(c2cccc(Cl)c2)CC1 | -4.02
COC(=O)CCN(C)Cc1cc(Br)cs1 | 0.311
NC(=O)Cn1ccc(NC(=O)C2(c3cccc(F)c3)CCC2)n1 | -5.75
CCOCC(=O)NCC1CCN(Cc2ccsc2)CC1 | 11.1
CCN1CCOC(CNCc2ccc(C)s2)C1 (stereo not drawn) | 2.35
Cn1ccnc1COc1ccc(CN2CCC(C(N)=O)CC2)cc1 | -4.47
CCCN1CCCCC1C(=O)Nc1ccc(-c2nnc[nH]2)cc1 (stereo not drawn) | 4.64
COc1cc(N2CCO[C@H]3[C@@H](Oc4cccnc4)CC[C@@H]32)ncn1 | -3.33
CC(C)c1noc(CN2CCC(c3nc4cc(Cl)ccc4o3)CC2)n1 | 1.81
CC(NC(=O)c1ccc(=O)n(C)c1)c1ccccc1-n1cccn1 (stereo not drawn) | 2.68
N#Cc1cnc2ccccc2c1N1CCN(C(=O)C2CCC2)CC1 | -2.3
Cc1cc(NC(=O)NCCc2ccc(S(N)(=O)=O)cc2)n(C)n1 | -3.39

SMILES | cytotoxicity at 10 µM [%]
CC(=O)N[C@H]1CN(CC(=O)NCc2ccccc2C)C[C@@H]1C(C)C | 1.69
Cc1noc(NC(=O)CCNC(=O)c2ccc(Br)cc2)n1 | 0.449
C1CCCN(C2CCCN(Cc3noc(C4CC4)n3)C2)CC1 (stereo not drawn) | -8.84
Cc1cccc(S(=O)(=O)N2C[C@@H]3C[C@H](C(=O)N(C)C)[C@H](C2)O3)c1 | -5.18
FC(F)c1nnc2ccc(N3CCC4(CCOC4)C3)nn12 (stereo not drawn) | 9.2
CCCS(=O)(=O)NCc1cccnc1Oc1ccc(C)c(F)c1F | -2.19
C=C(C)COc1cccc(C(=O)NC(C)c2nnn[nH]2)c1 (stereo not drawn) | -8.32
CC(C)c1csc(C2CCCN(C(=O)c3ccc[nH]3)C2)n1 (stereo not drawn) | -48.6
Cc1c(C(C)NC2CSCCSC2)cnn1-c1ccc(F)cc1F (stereo not drawn) | -11.1
O=C(c1cccc2ccnn12)N1CCCC1Cn1cccn1 (stereo not drawn) | -126
CCc1nc(CN(C)C2CCN(CCOc3ccccc3)C2)no1 (stereo not drawn) | -34.6
CC(C)CNC(=O)c1nc2c(s1)CCN(C(=O)c1ccc(Cl)cc1)CC2 | 7.4
CCOc1nnc(CN2CCC(c3cc4ccccc4[nH]3)CC2)s1 | 20.6
COc1cc(OC)c(CNC(=O)NCC(=O)N2CCCC2)c(OC)c1 | 10.4
Cc1nc(CCNC(=O)CC2CCN(C(C)C)CC2)sc1Cl | -194
COCc1cncc2c1CCN(C(=O)c1cccc(C#N)c1)C2 | -98.2
CC(C)CN(Cc1ccc(O)c(C(=O)O)c1)Cc1ccccn1 | 8.5
CC(C)(C)OC(=O)N1CCCN(c2nnc(Br)s2)CC1 | 10.5
CCCC(=O)N1CCCC(c2ccccn2)C1 (stereo not drawn) | 0.0858
c1ccc(-c2cc(CN3C[C@H]4CC[C@@H](C3)N(CC3CCC3)C4)on2)cc1 | 3.27
CCCc1cc(=O)[nH]c2nnc(SCC(C)=O)n12 | 7.29

SMILES | cytotoxicity at 10 µM [%]
NC(=O)c1cccc(CC2CCN(C(=O)Cn3cnnn3)C2)c1 (stereo not drawn) | 0.557
CN1C(=O)COc2cc(NC(=O)CCc3nc4cccnc4[nH]3)ccc21 | -4.13
CCN(CC1CCOC1)C(=O)c1ccc(-c2ccsc2)nc1C (stereo not drawn) | 6.39
Cc1nn(C)c2ncnc(N3CCC(O)(CN4CCCC4)CC3)c12 | 2.68
CC(C)c1cc(C(=O)NCCc2nc3c(s2)CCC3)n(C)n1 | 54.2
CN(C)CC1(O)CCN(C(=O)c2cnc(-c3cccnc3)nc2)C1 (stereo not drawn) | 5.75
Cc1ccc(NC(=O)CN2CCC(OCC3CCCO3)CC2)c(C)c1 (stereo not drawn) | -1.7
Cc1noc(C)c1C(=O)NCC(O)c1ccc(F)cc1F (stereo not drawn) | -3.56
CSCC(=O)N1C[C@@H]2CC[C@H]1CN(C1Cc3ccccc3C1)C2 | -6.08
Cc1nc(CN2CCc3cnc(C(C)C)nc3C2)oc1C | 0.479
O=C1NCCN1C1CCN(CCOc2ccccc2F)CC1 | -3.63
Cc1cccc(CN2CCc3ncnc(Oc4cccnc4)c3CC2)n1 | -139
CC(C)NCC1(O)CCCN(CCC2CCCCC2)C1=O (stereo not drawn) | -2.53
Cn1nc2c(cc1=O)CN(Cc1ccc(-n3cccn3)cc1)CC2 | -141
Cc1nc2c(c(=O)[nH]1)CCN(C(=O)c1[nH]nc3c1CC(C)CC3)C2 (stereo not drawn) | 13.4
Cc1cnc(CN2CCC(N(C)Cc3nnc(C)n3C)C2)cn1 (stereo not drawn) | -10.7
CC(=O)N1CCC(C(=O)N(CC(F)F)c2cccc(Cl)c2)CC1 | 5.71
CCN(Cc1ccoc1)C(C(N)=O)c1cccc(Br)c1 (stereo not drawn) | 2.34
O=C(c1ccccn1)N(CCO)Cc1cc(Br)ccc1F | 9.91
CCCOc1cc(CNC(=O)Nc2ccc(C)cc2)ccn1 | 2.99

— ChEMBL document CHEMBL4513216, “Probing the Open Global Health Chemical Diversity Library for Multistage-Active Starting Points for Next-Generation Antimalarials” (ACS Infect Dis, 2020)
